As a reminder, the inhibition is the percentage by which the read-out fell short of the control.

These results are taken from ChEMBL document CHEMBL4390672, “Development of Covalent Ligands for G Protein-Coupled Receptors: A Case for the Human Adenosine A3 Receptor” (J Med Chem, 2019).

Test [1] deals with T1, Adenosine receptor A3 (Homo sapiens) (UniProt P0DMS8).
T1 sequence (whole entry): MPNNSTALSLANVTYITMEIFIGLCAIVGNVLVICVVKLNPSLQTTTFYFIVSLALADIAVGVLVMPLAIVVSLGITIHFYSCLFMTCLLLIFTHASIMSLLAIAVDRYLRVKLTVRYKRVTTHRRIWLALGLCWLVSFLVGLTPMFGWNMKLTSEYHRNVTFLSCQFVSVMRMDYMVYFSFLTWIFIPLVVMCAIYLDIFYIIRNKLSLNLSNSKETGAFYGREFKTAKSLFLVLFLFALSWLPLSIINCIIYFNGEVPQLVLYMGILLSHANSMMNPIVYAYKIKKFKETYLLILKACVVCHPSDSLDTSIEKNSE
Nature of the test: Displacement of [3H]PSB11 from human A3 adenosine receptor expressed in CHO cell membranes measured after 2 hrs by scintillation spectrometric method. (Displacement assays read how much labelled ligand stays bound in the presence of the test substance.)

The target of test [2] is T1, Adenosine receptor A3 (Homo sapiens). Nature of the test: Irreversible displacement of [3H]PSB11 from human A3 adenosine receptor expressed in CHO cell membranes assessed as residual binding level at 10 times Ki incubated for 2 hrs followed by 4 times membrane washout ans subsequent [3H]PSB11 addition by scintillation spectrometric method relative to control. The method, boiled down:
(§1)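 Membranes then either unwashed or washed four times by centrifugation before [3H]PSB-11 addition. Specific binding normalized to vehicle (100%); three experiments in duplicate; unpaired t test.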

Test [3] relates to T2, Adenosine receptor A3 (Homo sapiens), P0DMS8 [Y265F].
T2 sequence (whole entry): T1 sequence (whole entry) with Y265F
Nature of the test: Displacement of [3H]PSB11 from human A3 adenosine receptor Y265F (7.36) mutant transiently expressed in CHOK1 cell membranes assessed as residual binding level at 10 times IC50 measured after 2 hrs by scintillation spectrometric method. The method, boiled down: (§2)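 Membranes then either unwashed or washed four times before [3H]PSB-11 exposure. Binding normalized to vehicle (100%); three experiments in duplicate.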

Test [4] has the same test system. Kind of test: Displacement of [3H]PSB11 from human A3 adenosine receptor Y265F (7.36) mutant transiently expressed in CHOK1 cell membranes assessed as residual binding level at 10 times IC50 incubated for 2 hrs followed by 4 times membrane washout and subsequent [3H]PSB11 addition by scintillation spectrometric method. Summed up:
as §2

The target in test [5] is T1, Adenosine receptor A3 (Homo sapiens). Nature of the test: Displacement of [3H]PSB11 from human A3 adenosine receptor expressed in CHO cell membranes by scintillation spectrometric method. The note with it: TDE = time-dependent effect. Summed up:
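CHO membranes stably expressing hA3AR (15 µg) in 50 mM Tris-HCl, 5 mM MgCl2, 0.01% CHAPS, 1 mM EDTA, pH 7.4, with ~10 nM [3H]PSB-11 and six competitor concentrations, 120 min at 25 °C. Nonspecific binding defined with 100 µM NECA. Filtration, then scintillation counting; one-site fit, Cheng-Prusoff Ki; three experiments in duplicate.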

For test [6] the target is unchanged. Nature of the test: Irreversible displacement of [3H]PSB11 from human A3 adenosine receptor expressed in CHO cell membranes assessed as residual binding level at 10 times Ki measured after 2 hrs by scintillation spectrometric method relative to control. The method, boiled down: as §1
The target is the same in test [7]. Nature of the test: Displacement of [3H]PSB11 from human A3 adenosine receptor expressed in CHO cell membranes at 10 uM measured after 2 hrs by scintillation spectrometric method relative to control.
Test [8] deals with T3, Adenosine receptor A2b (Homo sapiens) (UniProt P29275).
T3 sequence (whole entry): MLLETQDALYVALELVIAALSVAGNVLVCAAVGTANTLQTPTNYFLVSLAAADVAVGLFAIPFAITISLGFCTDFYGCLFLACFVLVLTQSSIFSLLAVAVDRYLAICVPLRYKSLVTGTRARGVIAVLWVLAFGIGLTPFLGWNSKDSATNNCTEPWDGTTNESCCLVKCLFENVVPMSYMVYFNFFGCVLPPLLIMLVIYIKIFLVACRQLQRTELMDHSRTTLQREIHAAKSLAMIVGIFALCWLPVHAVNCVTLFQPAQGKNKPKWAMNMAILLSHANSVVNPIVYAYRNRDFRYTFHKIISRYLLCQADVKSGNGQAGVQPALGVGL
Kind of test: Displacement of [3H]PSB-603 from human A2B adenosine receptor expressed in CHO cell membranes at 1 uM measured after 2 hrs by scintillation spectrometric method relative to control.

Test [9] concerns the target T1, Adenosine receptor A3 (Homo sapiens). Kind of test: Displacement of [3H]PSB11 from human A3 adenosine receptor transiently expressed in CHOK1 cell membranes measured after 2 hrs by scintillation spectrometric method. The method, boiled down:
(§3)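 CHO-K1 cells transfected by PEI (3:1, 20 µg DNA/dish) with WT or Y265F7.36 hA3AR, then given 5 mM sodium butyrate for 24 h before membrane preparation.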

The subject of test [10] is T2, Adenosine receptor A3 (Homo sapiens), P0DMS8 [Y265F]. Kind of test: Displacement of [3H]PSB11 from human A3 adenosine receptor Y265F (7.36) mutant transiently expressed in CHOK1 cell membranes measured after 2 hrs by scintillation spectrometric method. Summed up: as §3
For test [11], the target named is T4, Adenosine receptor A3 (Homo sapiens, UniProt P0DMS8).
T4 sequence (P0DMS8 whole entry): T1 sequence (whole entry)
Kind of test: Irreversible displacement of [3H]PSB11 from human A3 adenosine receptor expressed in CHO cell membranes measured up to 240 mins by scintillation spectrometric method. The conditions noted are these: in the assay text read “Displacement” for “Irreversible displacement”. The method, boiled down:
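Bound radioligand sampled at time points up to 240 min, then filtered and counted. Competitor kon (k3) and koff (k4) obtained by Motulsky–Mahan fitting, using [3H]PSB-11 k1 and k2 from earlier work.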

The target in test [12] is T1, Adenosine receptor A3 (Homo sapiens). Kind of test: Reversible displacement of [3H]PSB11 from human A3 adenosine receptor expressed in CHO cell membranes assessed as residual binding level at 10 times Ki measured after 2 hrs by scintillation spectrometric method relative to control. Summed up: (§4)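 Samples then either taken unwashed or put through four centrifugation wash cycles before exposure to [3H]PSB-11. Remaining specific binding was normalized to vehicle (100%). Three experiments in duplicate; unpaired t test.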

Test [13] has the same target. Nature of the test: Reversible displacement of [3H]PSB11 from human A3 adenosine receptor expressed in CHO cell membranes assessed as residual binding level at 10 times Ki incubated for 2 hrs followed by 4 times membrane washout and subsequent [3H]PSB11 addition by scintillation spectrometric method relative to control. The method, boiled down:
as §4

Test [14] concerns the target T4, Adenosine receptor A3. Nature of the test: Competitive surmountable antagonist activity at human A3 adenosine receptor expressed in CHO cell membranes assessed as inhibition of 2-Cl-IB-MECA-induced [35S]-GTPgammaS binding preincubated for 60 mins followed by 2-Cl-IB-MECA and [35S]-GTPgammaS addition and measured after 30 mins. It is filed as functional. The note with it: read-out: pA2 (converted). Background: GTPγS is a poorly hydrolysed GTP analogue; its binding reports G protein activation.

For test [15], the target named is T4, Adenosine receptor A3. Kind of test: Competitive surmountable antagonist activity at human A3 adenosine receptor expressed in CHO cell membranes assessed as inhibition of 2-Cl-IB-MECA-induced [35S]-GTPgammaS binding measured after 30 mins. Format: functional. The conditions noted are these: read-out: pA2 (converted).

Where a chain is given by its changes, count along the chain named.

Consider `CCCn1c(=O)c2c(nc3cc(OC)ccn32)n(CCCNC(=O)c2ccc(S(=O)(=O)F)cc2)c1=O`, for which the inhibition result in [1] is “Dose-dependent effect”; in test [5] it was “Tde”. Besides, the Activity in test [2] worked out at 8.7%; in [3], 7.2%; in test [4] it was 91%; in test [6], 11.3%.

As for `CCCn1c(=O)c2c(nc3cc(OC)ccn32)n(CCOC(=O)c2ccc(S(=O)(=O)F)cc2)c1=O`, the inhibition entry in [1] is “Dose-dependent effect”.

For the molecule `CCCn1c(=O)c2c(nc3cc(OC)ccn32)n(CCNC(=O)c2ccc(S(=O)(=O)F)cc2)c1=O`, the results for the inhibition entry in test [1] and in [7] were “Dose-dependent effect” and 27%, respectively.

With `CCCn1c(=O)c2c(nc3cc(OC)ccn32)n(CCNC(=O)c2cccc(S(=O)(=O)F)c2)c1=O`, the inhibition result in test [1] was “Dose-dependent effect”; in test [7] it was 18%.

Regarding `CCCn1c(=O)c2c(nc3cc(OC)ccn32)n(CCCCNC(=O)c2ccc(S(=O)(=O)F)cc2)c1=O`, in test [1], the inhibition entry is “Dose-dependent effect”.

`CCCn1c(=O)c2c(nc3cc(OC)ccn32)n(CCCCOC(=O)c2cccc(S(=O)(=O)F)c2)c1=O`: the inhibition result in test [1] is “Dose-dependent effect”.

As to `CCCn1c(=O)c2c(nc3cc(OC)ccn32)n(CCOC(=O)c2cccc(S(=O)(=O)F)c2)c1=O`, the inhibition result in test [1] was “Dose-dependent effect”.

On to `CCCn1c(=O)c2c(nc3cc(OC)ccn32)n(CCCNC(=O)c2ccc(S(C)(=O)=O)cc2)c1=O`, for which the inhibition entry was “Dose-dependent effect” in test [1] and 0% in test [8]. The figures for the pIC50(app) in test [9] and in test [10] were 5.9 and 6.1, respectively. This molecule also showed a Ki at Adenosine receptor A3 [11] of 525 nM. For the same molecule, the Activity in test [12] was found to be 19.8%; in test [13] it was 97.6%. The values for the Kb on Adenosine receptor A3 [14] and on Adenosine receptor A3 [15] were 1260 nM and 631 nM, respectively.

`CCCn1c(=O)c2c(nc3cc(OC)ccn32)n(CCCOC(=O)c2cccc(S(=O)(=O)F)c2)c1=O`: in test [1], the inhibition entry was “Dose-dependent effect”.

For the molecule `CCCn1c(=O)c2c(nc3cc(OC)ccn32)n(CCCOC(=O)c2ccc(S(=O)(=O)F)cc2)c1=O`, in test [1], the inhibition entry is “Dose-dependent effect”.

Take `CCCn1c(=O)c2c(nc3cc(OC)ccn32)n(CCCCNC(=O)c2cccc(S(=O)(=O)F)c2)c1=O`: the inhibition entry in test [1] was “Dose-dependent effect”.

On to `CCCn1c(=O)c2c(nc3cc(OC)ccn32)n(CCCCOC(=O)c2ccc(S(=O)(=O)F)cc2)c1=O`, for which the inhibition result in test [1] is “Dose-dependent effect”.

Take `CCCn1c(=O)c2c(nc3cc(OC)ccn32)n(CCCNC(=O)c2cccc(S(=O)(=O)F)c2)c1=O`: the inhibition result in test [1] was “Dose-dependent effect”.
